Data from PMC6153967 (CNS Drugs, 2018).
Several values for one entry are separate records, joined by “and”; a condition that tells them apart may be missing. Equal entries are not always repeated. Where two headings read alike, the source gives them in different places.

How the values were obtained:
[1] = type: in vivo, human; conditions: drug-naïve
Summary of the method: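 CSF came from 64 untreated patients with cognitive deficits (MMSE 15–30). Sampling: lumbar puncture at L3–L5, supine, atraumatic needle, 8–11 a.m. Spun 5 min at 2000 rpm at room temperature, aliquoted into polypropylene, stored at –80 °C. Samples were derivatized with EDC/TFEA for 30 min at room temperature and centrifuged. The supernatant went to LC–MS/MS. Identity was set by retention time and two transition ions against reference standard. LOQ 0.1 ng/ml; range 0.1–1000 ng/ml.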

[2] = Brain penetration after single oral dose in Sprague Dawley rats; type: in vivo, male Sprague Dawley rats; conditions: oral 30 mg/kg
Summary of the method: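 Fasted male Sprague Dawley rats received test compound in saline by oral gavage at 30 mg/kg. Terminal plasma, CSF and brain were taken at 1, 2, 6 and 24 h, three rats per time point. Brains were perfused to remove blood before processing. All matrices were assayed by LC–MS/MS. AUC ratios were derived from mean concentration–time curves.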

[3] = ref Alzheon, data on file, cited from earlier work
[4] = type: in vivo, human; conditions: tramiprosate 150 mg BID, week 78
Summary of the method: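 Retrospective lumbar CSF from six patients with AD in the phase III trial, sampled at week 78 of dosing. The metabolite was quantified by a validated LC–MS/MS method in a separate bioanalytical laboratory.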

[5] = Oral and intravenous pharmacokinetics in Sprague Dawley rats; type: in vivo; conditions: male, rat, plasma, 10 mg/kg; for Vd: intravenous 10 mg/kg
Summary of the method: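 Fasted male Sprague Dawley rats, n = 3 per group, received test compound in saline orally by gavage (30 mg/kg) or as an IV bolus (10 mg/kg). Serial blood was drawn at 0.25, 0.5, 1, 2, 4, 8 and 24 h into K2EDTA and centrifuged to plasma. Plasma was stored at –80 °C and assayed by LC–MS/MS. Parameters were calculated from mean concentration–time curves.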

[6] = target: Recombinant human Aβ42 peptide (Homo sapiens, UniProt P05067); test: IMS–MS anti-Aβ42 oligomer activity; type: biochemical; conditions: for Inhibition of Aβ42 oligomer formation (in words): 1000:1, 24 h in vitro
Chain of Recombinant human Aβ42 peptide (P05067 672-713): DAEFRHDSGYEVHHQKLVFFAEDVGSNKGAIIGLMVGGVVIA
Summary of the method: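 Recombinant human Aβ42 was reconstituted in LC–MS-grade water as a 5 mg/ml stock and diluted to 22 pmol/µl final. Test compound in water was diluted to […] and 22,000 pmol/µl solutions for 100- and 1000-fold molar excess. Mixtures were incubated at room temperature for 0, 4 and 24 h. Samples were analysed by direct infusion on a traveling-wave IMS Q-TOF: positive sensitivity mode, m/z 500–4000, with drift times used to resolve monomer and oligomers.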

[7] = cited from earlier work
[8] = tramiprosate phase III NA trial; cited from earlier work
[9] = both phase III trials, subjects receiving active drug; cited from earlier work

## O=C(O)CCS(=O)(=O)O [3-SPA, 3-sulfopropanoic acid]
[1]; all patients
  Concentration of 3-SPA in CSF, median: 1.7 ng/ml and 10.8 nM
[1]; female
  Concentration of 3-SPA in CSF, median: 1.6 ng/ml and 10.4 nM
  Concentration of 3-SPA in CSF, minimum–maximum: 0.6–4.3 ng/ml and 4.2–27.7 nM
[1]; female (N 37)
  Concentration of 3-SPA in CSF, mean ± SD: 1.7 ± 0.7 ng/ml and 11.2 ± 4.4 nM
[1]; male
  Concentration of 3-SPA in CSF, median: 1.7 ng/ml and 11.1 nM
  Concentration of 3-SPA in CSF, minimum–maximum: 0.8–3.8 ng/ml and 5.5–24.7 nM
[1]; male (N 27)
  Concentration of 3-SPA in CSF, mean ± SD: 1.9 ± 0.6 ng/ml and 12.5 ± 4.1 nM
[2]
  Brain/plasma AUC ratio (brain penetration): 25.3%
[3]; at 2000 mg/kg ALZ-801 NOAEL, 28-day rat study
  Sustained 3-SPA levels (plasma AUC): 180 millimolar (AUC in h × nM)
[4]; human, CSF, oral, 150 mg BID, Minimum–maximum 3-SPA concentration in CSF
  concentration at 78 week: 112 to 232 nM
[4]
  Median 3-SPA concentration in CSF: 19.8 ng/ml and 128.6 nM
[5]
  clearance: 45 mL/min/kg
[5]; Vss
  Vd: 12.9 L/kg
[5]; Vz
  Vd: 43.6 L/kg
[6]
  Inhibition of Aβ42 oligomer formation (in words): Near complete prevention of formation of Aβ42 oligomers except for pentamers
[6]; 1000:1, after 4 h incubation
  Aβ42 oligomer species not inhibited: dimers, trimers, and pentamers
[6]; 1000:1, after 24 h incubation
  Aβ42 oligomer species not inhibited: pentamers

## CC(C)[C@H](N)C(=O)NCCCS(=O)(=O)O [ALZ-801]
[7]; PK/PD projections using 14C tramiprosate
  Improvement in brain penetration: ~ 30%
[3]; 1-month (28-day) rat study
  NOAEL: 2000 mg/kg
[3]; 6-month rat study
  NOAEL: 1500 mg/kg

## NCCCS(=O)(=O)O [Tramiprosate, reference compound]
[7]
  Steady-state brain penetration: approximately 40%
[6]
  Inhibition of Aβ42 oligomer formation (in words): complete inhibition
[8]
  Estimated mean concentration in the brain: ~ 130 nM
[9]
  Cases of ARIA-E in brain MRI safety analyses: no cases
